Results on 23 compounds are retold here after ChEMBL document CHEMBL4311987, “Discovery of novel allosteric site and covalent inhibitors of FBPase with potent hypoglycemic effects” (Eur J Med Chem, 2019).

Data set [1] addresses T1, Fructose-1,6-bisphosphatase 1 (Homo sapiens, UniProt P09467).
T1 sequence (P09467 whole entry): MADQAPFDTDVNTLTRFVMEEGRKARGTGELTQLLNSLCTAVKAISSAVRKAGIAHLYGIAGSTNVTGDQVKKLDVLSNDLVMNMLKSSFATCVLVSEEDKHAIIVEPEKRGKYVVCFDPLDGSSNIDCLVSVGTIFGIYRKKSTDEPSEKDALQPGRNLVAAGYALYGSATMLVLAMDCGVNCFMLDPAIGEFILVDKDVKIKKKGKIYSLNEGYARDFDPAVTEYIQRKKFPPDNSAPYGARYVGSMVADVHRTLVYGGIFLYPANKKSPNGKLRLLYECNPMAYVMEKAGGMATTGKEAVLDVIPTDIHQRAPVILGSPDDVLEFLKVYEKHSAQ
Kind of data set: Inhibition of human FBPase expressed in Escherichia coli BL21 (DE3) using FBP as substrate incubated for 5 mins by malachite green dye based spectrophotometry.

Data set [2] can be described thus: Cytotoxicity against C57BLKS rat Primary hepatocytes assessed as cell viability incubated for 6 hrs by SRB assay. Type of data set: cell-based, Hepatocyte. Conditions: read-out: Activity. The method, boiled down: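 Rat primary hepatocytes under physiological conditions exposed to compounds for 6 h. Viability read by sulforhodamine B staining. Means ± SEM of four independent experiments.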

Data set [3] concerns Hepatocyte. Briefly: Inhibition of glucose production in cAMP and Dex pre-treated C57BLKS rat Primary hepatocytes at 1 uM incubated for 3 hrs by glucose assay kit method. The data set is classed as functional, cell-based. The method, boiled down: (§1)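 Rat primary hepatocytes cultured overnight in DMEM/10% FBS, then pretreated with compounds for 3 h in fresh medium. Switched to glucose-free DMEM with 2 mM sodium pyruvate, 20 mM sodium lactate and compound for 3 h. Medium glucose measured with a kit and normalized to BCA protein. Pathological arm adds 1 µM dexamethasone plus 200 µM cAMP for 3 h. Means ± SEM, n=4.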

Data set [4] concerns Hepatocyte. Briefly: Inhibition of lipid accumulation in C57BLKS rat Primary hepatocytes assessed as reduction in insulin and glucose-induced TG level at 100 uM incubated for 24 hrs. Type of data set: functional, cell-based. In outline:
(§2)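 After overnight culture in DMEM, rat primary hepatocytes pretreated with compounds, then held in 25 mM glucose plus 500 nM insulin for 24 h to induce lipid accumulation. Triglyceride and total cholesterol measured with assay kits and normalized to BCA protein. Means ± SEM of four independent experiments.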

Data set [5] deals with Hepatocyte. Kind of data set: Inhibition of lipid accumulation in C57BLKS rat Primary hepatocytes assessed as reduction in insulin and glucose-induced TC level incubated for 24 hrs. The data set is classed as functional, cell-based. In outline:
as §2

Data set [6] concerns Hepatocyte. Briefly: Inhibition of glucose production in C57BLKS rat Primary hepatocytes at 400 uM incubated for 3 hrs by glucose assay kit method relative to control. The data set is classed as functional. The method, boiled down: as §1
For data set [7], the system named is Hepatocyte. Briefly: Inhibition of glucose production in cAMP and Dex pre-treated C57BLKS rat Primary hepatocytes incubated for 3 hrs by glucose assay kit method. Type of data set: functional, cell-based. The method, boiled down: as §1
The test system of data set [8] is Hepatocyte. Briefly: Inhibition of lipid accumulation in C57BLKS rat Primary hepatocytes assessed as reduction in insulin and glucose-induced TG level at 25 uM incubated for 24 hrs. The data set is classed as functional, cell-based. The method, boiled down:
as §2

For data set [9], the system named is Hepatocyte. Briefly: Inhibition of lipid accumulation in C57BLKS rat Primary hepatocytes assessed as reduction in insulin and glucose-induced TC level at 25 uM incubated for 24 hrs. Type of data set: functional, cell-based. The method, boiled down:
as §2

Data set [10] relates to Hepatocyte. Kind of data set: Cytotoxicity against C57BLKS rat Primary hepatocytes assessed as cell viability by measuring cellular protein level at 1 to 100 uM in presence of cAMP and Dex by bicinchoninic acid method. Type of data set: cell-based. In outline: (§3)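 Primary hepatocytes isolated from rat, cultured overnight in DMEM with 10% FBS, then exposed to compounds. Cellular protein per group measured by bicinchoninic acid (BCA) method as a viability control. The same protein values serve to normalize glucose, TG and TC contents. Pathological stimulation where applicable: 1 µM dexamethasone plus 200 µM cAMP, or 25 mM glucose plus 500 nM insulin for 24 h. Means ± SEM, four independent experiments.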

Data set [11] deals with Hepatocyte. Briefly: Cytotoxicity against C57BLKS rat Primary hepatocytes assessed as cell viability by measuring cellular protein level at 10 to 400 uM by bicinchoninic acid method. The data set is classed as cell-based. In outline:
as §3

The subject of data set [12] is Hepatocyte. Kind of data set: Inhibition of glucose production in C57BLKS rat Primary hepatocytes incubated for 3 hrs by glucose assay kit method. The data set is classed as functional, cell-based. In outline: as §1
In data set [13] the test system is Hepatocyte. Kind of data set: Cytotoxicity against C57BLKS rat Primary hepatocytes assessed as cell viability by measuring cellular protein level at 10 to 100 uM in presence of insulin and glucose by bicinchoninic acid method. Type of data set: cell-based. The method, boiled down: as §3
For data set [14], the target named is T2, Fructose-1,6-bisphosphatase 1 (Homo sapiens) (UniProt P09467).
T2 sequence (whole entry): T1 sequence (P09467 whole entry)
Briefly: Inhibition of human FBPase expressed in Escherichia coli BL21 (DE3) at 500 uM using FBP as substrate incubated for 5 mins by malachite green dye based spectrophotometry relative to control.

Activity calls are given as the source filed them. The rule behind the calls is not given here.

What is called IC50 is the concentration that inhibits the measured activity by half. A low value points to greater potency. The compound `Nc1ncnc2c1ncn2[C@@H]1O[C@H](COP(=O)(O)O)[C@@H](O)[C@H]1O` [ADENOSINE PHOSPHATE] had a half-maximal inhibitory concentration (IC50) in data set [1] of 2300 nM.
`CCOC(=O)C(C)(C)Oc1cccc(/C=C/[N+](=O)[O-])c1` had an IC50 in data set [1] of 1000 nM.
By inhibition is commonly meant how much of the control response was suppressed. As to `CCOC(=O)C(C)(C)Oc1ccc(Cl)cc1/C=C/[N+](=O)[O-]`, the viability at 6 h in data set [2] was more than 80%. Further, the inhibition entry with Hepatocyte [3], in the data set with Hepatocyte [8] and in the data set with Hepatocyte [9] was “Active” in each case. In addition, in the data set with Hepatocyte [4], the inhibition result was “inactive”. The inhibition entry with Hepatocyte [5], with Hepatocyte [7] and in the data set with Hepatocyte [12] was “Dose-dependent effect” each time. This compound also returned an inhibition at 400 µM in the data set on Hepatocyte [6] of 90%. Moreover, the Activity entry in the data set with Hepatocyte [10], in the data set with Hepatocyte [11] and with Hepatocyte [13] was “Non-Toxic” each time. In [1], this compound displayed an IC50 of 8200 nM.
As to `CCOC(=O)C(C)(C)Oc1ccccc1/C=C/[N+](=O)[O-]`, the IC50 in data set [1] was determined as 2700 nM.
In data set [1], `O=[N+]([O-])/C=C/c1ccccc1` [(2-NITROVINYL)BENZENE] yielded an IC50 of 3500 nM.
In the case of `C=CC(=O)Nc1ccccc1`, the inhibition in [14] turned out to be 17%.
`CCCCCCCC/C=C(\CCCCCCCC(=O)O)[N+](=O)[O-]` [NITROLEIC ACID] gave an IC50 in data set [1] of 58000 nM.
For the compound `S=C=NCc1ccccc1`, the inhibition in [14] is 4.1%.
For the compound `CCOC(=O)C(C)(C)Oc1ccc(/C=C/[N+](=O)[O-])cc1Cl`, the half-maximal inhibitory concentration (IC50) in [1] is 1600 nM.
As for `CCOC(=O)C(C)(C)Oc1ccc(Cl)c(/C=C/[N+](=O)[O-])c1`, in data set [2], the viability at 6 h was more than 80%. In addition, the inhibition entry in the data set on Hepatocyte [3], in the data set on Hepatocyte [8] and in the data set on Hepatocyte [9] was “Active” each time. The inhibition entry in the data set on Hepatocyte [4] was “inactive”. The inhibition result with Hepatocyte [5], in the data set on Hepatocyte [7] and in the data set with Hepatocyte [12] was “Dose-dependent effect” in each case. Besides, in the data set with Hepatocyte [6], the inhibition at 400 µM stood at 90%. Also, the Activity entry in the data set on Hepatocyte [10], in the data set on Hepatocyte [11] and with Hepatocyte [13] was “Non-Toxic” each time. In addition, the IC50 in data set [1] turned out to be 2900 nM.
In data set [1], `CCOC(=O)C(C)(C)Oc1ccc(F)cc1/C=C/[N+](=O)[O-]` showed an IC50 of 7000 nM.
As to `CC(=O)C=O`, the inhibition in data set [14] is 19%.
As to `CCOC(=O)C(C)(C)Oc1ccc(/C=C/[N+](=O)[O-])c(Cl)c1`, the half-inhibitory concentration (IC50) in data set [1] is 1800 nM.
For the compound `O=C/C=C/c1ccccc1`, the inhibition in data set [14] came out at 15%.
Take `CCOC(=O)C(C)(C)Oc1cc(/C=C/[N+](=O)[O-])ccc1Cl`: inhibition in data set [1] was half-maximal at 830 nM (IC50).
`O=C1C=CCC1` displayed an inhibition in [14] of 29%.
Still for that read-out and setting: next, `c1ccc(C2CO2)cc1` (configuration not stated): 31%.
For `CCOC(=O)C(C)(C)Oc1cc(/C=C/[N+](=O)[O-])ccc1OC(F)F`, in data set [1], inhibition was half-maximal at 1600 nM (IC50).
The same measure, in the same setting: the same measure for `CCOC(=O)C(C)(C)Oc1ccc(/C=C/[N+](=O)[O-])cc1`: 3100 nM.
For `O=C(O)/C=C/C(=O)O`, in data set [14], the inhibition was found to be 9.5%.
As for `CCOC(=O)C(C)(C)Oc1ccc(Br)c(/C=C/[N+](=O)[O-])c1`, in data set [1], the IC50 was determined as 790 nM.
In [14], `COC(=O)/C=C/C(=O)OC` had an inhibition of 22%.
Same read-out and setting: next, `C=C(CC)C(=O)c1ccc(OCC(=O)O)c(Cl)c1Cl`: 56%.
